Data from ChEMBL document CHEMBL4808163, “Benzothiazolyl and Benzoxazolyl Hydrazones Function as Zinc Metallochaperones to Reactivate Mutant p53” (J Med Chem, 2021).
Active and inactive are the calls of the source. The calls are words filed in the database; no cut-off is given here.

Legend:
[1] = Induction of Zinc-dependent p53 R175H mutant refolding by assessing wild type conformation
Outline: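 Cells grown on coverslips and treated, fixed in 4% paraformaldehyde 10 min, permeabilized in 0.5% Triton X-100 5 min. Stained overnight with conformation-specific antibodies PAB1620 (1:50, wild-type fold) and PAB240 (1:400, misfolded/unfolded), then goat anti-mouse IgG secondary for 40 min.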

hERG (KCNH2) = hERG (KCNH2) (Homo sapiens, UniProt Q12809); test: Displacement of [3H]-dofetilide from human recombinant ERG at 10 uM relative to control; settings: probe [3H]-dofetilide
Chain of hERG (KCNH2) (Q12809 whole entry): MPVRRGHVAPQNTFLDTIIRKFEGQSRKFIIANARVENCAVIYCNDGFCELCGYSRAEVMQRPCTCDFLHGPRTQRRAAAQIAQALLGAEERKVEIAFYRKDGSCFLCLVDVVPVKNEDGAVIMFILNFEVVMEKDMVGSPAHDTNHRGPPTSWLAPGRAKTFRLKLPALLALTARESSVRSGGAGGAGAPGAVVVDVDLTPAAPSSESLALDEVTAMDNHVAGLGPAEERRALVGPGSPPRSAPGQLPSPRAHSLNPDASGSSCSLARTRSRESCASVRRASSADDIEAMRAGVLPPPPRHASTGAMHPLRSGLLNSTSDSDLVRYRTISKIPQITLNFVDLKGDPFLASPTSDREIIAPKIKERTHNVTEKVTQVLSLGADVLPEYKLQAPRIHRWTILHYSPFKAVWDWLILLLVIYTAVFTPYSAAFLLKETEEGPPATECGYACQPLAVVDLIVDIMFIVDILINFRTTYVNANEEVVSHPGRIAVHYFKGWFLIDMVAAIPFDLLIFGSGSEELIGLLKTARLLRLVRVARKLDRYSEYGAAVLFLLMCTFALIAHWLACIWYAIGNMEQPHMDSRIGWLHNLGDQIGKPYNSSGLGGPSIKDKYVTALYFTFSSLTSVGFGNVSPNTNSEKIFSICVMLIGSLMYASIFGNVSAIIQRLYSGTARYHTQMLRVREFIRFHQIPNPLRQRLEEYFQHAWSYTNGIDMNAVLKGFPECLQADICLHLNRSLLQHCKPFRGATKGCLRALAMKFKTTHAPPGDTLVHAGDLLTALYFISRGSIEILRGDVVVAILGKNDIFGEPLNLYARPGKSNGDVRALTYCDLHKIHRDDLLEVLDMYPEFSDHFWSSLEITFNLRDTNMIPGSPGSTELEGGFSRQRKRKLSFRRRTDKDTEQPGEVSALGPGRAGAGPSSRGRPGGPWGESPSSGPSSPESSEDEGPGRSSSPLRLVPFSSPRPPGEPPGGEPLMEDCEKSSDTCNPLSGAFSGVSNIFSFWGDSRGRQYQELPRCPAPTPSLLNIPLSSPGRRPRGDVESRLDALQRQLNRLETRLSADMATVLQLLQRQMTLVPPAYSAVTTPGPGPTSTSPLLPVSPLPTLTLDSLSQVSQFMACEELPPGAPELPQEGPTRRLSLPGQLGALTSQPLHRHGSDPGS

[2] = Binding affinity to Zn(II)+ incubated for 60 mins using FluoZin-3 by fuorescence assay
Sodium channel site 2 = test: Displacement of [3H]batrachotoxinin from rat Sodium channel site 2 at 10 uM incubated for 60 mins by radiometric scintillation analysis relative to control; settings: rat sodium channel site 2, probe [3H]batrachotoxinin
TOV112D [3] = test: Growth inhibition of human TOV112D cells harbouring p53 R175H mutant incubated for 3 days by MTS assay; format: functional, cell-based; settings: 72 h
[4] = biological target: 5-hydroxytryptamine receptor 2A (Homo sapiens, UniProt P28223); test: Displacement of [125I]+/-DOI from human recombinant 5-HT2A receptor at 10 uM after 60 mins by scintillation counting analysis relative to control; settings: recombinant human 5-HT2A receptor, probe [125I]+/-DOI
Chain of 5-hydroxytryptamine receptor 2A (P28223 whole entry): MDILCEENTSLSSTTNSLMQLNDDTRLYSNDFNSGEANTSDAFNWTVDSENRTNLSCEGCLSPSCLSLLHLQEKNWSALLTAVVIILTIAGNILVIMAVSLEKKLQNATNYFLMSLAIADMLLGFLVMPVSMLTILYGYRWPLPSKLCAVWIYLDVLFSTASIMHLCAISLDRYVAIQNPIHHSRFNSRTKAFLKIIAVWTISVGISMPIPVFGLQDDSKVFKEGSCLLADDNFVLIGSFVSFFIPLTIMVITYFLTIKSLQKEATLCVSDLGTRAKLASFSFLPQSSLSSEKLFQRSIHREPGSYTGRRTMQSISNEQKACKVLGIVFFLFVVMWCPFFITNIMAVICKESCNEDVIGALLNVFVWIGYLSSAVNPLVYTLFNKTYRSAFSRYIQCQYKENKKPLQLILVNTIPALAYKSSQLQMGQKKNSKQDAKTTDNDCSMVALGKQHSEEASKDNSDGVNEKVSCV

TOV112D [5] = test: Anticancer activity against human TOV112D cells harbouring p53 R175H mutant xenografted NCr nu/nu mouse assessed as tumor growth inhibition at 5.73 mg/kg, ip relative to control; format: functional; settings: read-out: TGI
Outline: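 Tumors (five per group) were grown to 50 mm³, then the compound was given ip daily. Dimensions were measured every other day, with volume = L × W² × π/6. Significance was tested by Student's t test.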

[6] = biological target: Sodium-dependent noradrenaline transporter (Homo sapiens, UniProt P23975); test: Displacement of [3H]nisoxetine from recombinant human norepinephrine transporter at 10 uM incubated for 120 mins by radiometric scintillation analysis relative to control; format: ADME; settings: probe [3H]nisoxetine
Chain of Sodium-dependent noradrenaline transporter (P23975 whole entry): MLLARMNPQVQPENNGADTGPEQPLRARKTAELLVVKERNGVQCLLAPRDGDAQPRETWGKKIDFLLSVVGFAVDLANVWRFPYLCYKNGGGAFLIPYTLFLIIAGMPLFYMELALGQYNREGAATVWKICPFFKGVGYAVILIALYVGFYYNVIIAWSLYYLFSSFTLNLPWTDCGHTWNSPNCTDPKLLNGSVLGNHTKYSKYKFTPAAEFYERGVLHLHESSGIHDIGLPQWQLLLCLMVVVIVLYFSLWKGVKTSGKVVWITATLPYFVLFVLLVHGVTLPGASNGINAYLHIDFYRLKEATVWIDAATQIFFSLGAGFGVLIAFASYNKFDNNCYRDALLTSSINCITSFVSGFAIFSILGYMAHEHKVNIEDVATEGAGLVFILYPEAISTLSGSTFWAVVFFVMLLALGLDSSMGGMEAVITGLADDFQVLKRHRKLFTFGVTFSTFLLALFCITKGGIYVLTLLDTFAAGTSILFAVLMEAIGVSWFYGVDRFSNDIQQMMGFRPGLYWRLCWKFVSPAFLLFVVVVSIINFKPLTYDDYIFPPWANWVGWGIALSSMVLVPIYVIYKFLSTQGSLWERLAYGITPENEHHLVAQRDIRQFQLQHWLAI

NCI-H1299 [7] = test: Induction of ROS production in human H1299 cells at 0.75 uM incubated for 24 hrs by CellRox green based fluorescence flow cytometry relative to ZMC1; format: functional
Mu-type opioid receptor = Mu-type opioid receptor (Homo sapiens, UniProt P35372); test: Displacement of [3H]DAMGO from human recombinant mu receptor at 10 uM after 120 mins by scintillation counting analysis relative to control; settings: probe [3H]DAMGO
Chain of Mu-type opioid receptor (P35372 whole entry): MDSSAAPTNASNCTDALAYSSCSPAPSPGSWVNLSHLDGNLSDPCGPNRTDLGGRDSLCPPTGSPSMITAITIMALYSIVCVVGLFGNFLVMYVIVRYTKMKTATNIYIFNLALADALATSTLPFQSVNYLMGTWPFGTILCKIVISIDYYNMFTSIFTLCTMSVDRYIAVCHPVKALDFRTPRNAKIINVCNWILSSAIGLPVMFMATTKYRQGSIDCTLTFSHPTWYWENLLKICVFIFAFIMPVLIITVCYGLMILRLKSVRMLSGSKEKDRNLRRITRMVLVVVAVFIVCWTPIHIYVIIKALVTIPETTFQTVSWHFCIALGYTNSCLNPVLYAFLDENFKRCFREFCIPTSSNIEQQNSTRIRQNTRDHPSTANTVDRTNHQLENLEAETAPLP

NCI-H1299 [8] = test: Cytotoxicity against p53-null human H1299 cells; format: functional, cell-based
Outline: (§1)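 5000 cells/well seeded; serial compound dilutions added next day at about 50% confluence. Growth read by MTS or Calcein AM after 3 days. Three independent experiments, each in triplicate; significance by Student's t test.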

NCI-H460 = test: Cytotoxicity against human NCI-H460 cells harbouring p53 wild type; format: functional, cell-based; outline: as §1
[9] = Ratio of EC50 for test compound to EC50 for ZMC1 for growth inhibition of human TOV-112D cells harbouring p53 R175H mutant incubated for 3 days by MTS assay; format: functional, TOV112D; settings: time 3 day
[10] = Binding affinity to Zn(II)+ incubated for 60 mins using RhodZin-3 by fuorescence assay
[11] = Apparent permeability in human Caco-2 cells at 5 uM measured up to 90 mins by LC-MS/MS analysis; format: ADME, cell-based

| SMILES | Activity [1] | inhibition at 10 µM (hERG (KCNH2)) | Kd [2] | inhibition at 1 h, 10 µM (Sodium channel site 2) | EC50 (TOV112D [3]) | inhibition at 1 h, 10 µM [4] | inhibition at 2 h, 10 µM [6] | Ratio (NCI-H1299 [7]) | inhibition at 2 h, 10 µM (Mu-type opioid receptor) | also measured |
| --- | --- | --- | --- | --- | --- | --- | --- | --- | --- | --- |
| C/C(=N\Nc1nc2ccccc2n1CCN1CCOCC1)c1ccccn1 | Active | 76% | 71 nM | 50% | 51 nM | 100% | -7% | – | – | inhibition in vivo at 5.73 mg/kg (TOV112D [5]): 59% |
| C/C(=N\Nc1nc2ccccc2s1)c1cc(OCCN2CCN(C)CC2)ccn1 | inactive | – | 20 nM | – | – | – | – | 0.9 | – | – |
| C/C(=N\Nc1nc2ccccc2n1C)c1ncccn1 | inactive | 77% | 54 nM | 12% | – | 11% | -2% | 1.6 | 41% | – |
| COC/C(=N\Nc1nc2ccccc2s1)c1ccccn1 | Active | – | 197 nM | – | – | – | – | 0.9 | – | – |
| C/C(=N\Nc1nc2ccccc2s1)c1cc(N(C)C)ccn1 | Active | – | – | – | 48 nM | – | – | – | – | – |
| C/C(=N\Nc1nc2ccccc2o1)c1ccccn1 | Active | 21% | – | 12% | 6 nM | – | 21% | – | 2% | Activity (NCI-H1299 [8]): inactive; Activity (NCI-H460): inactive |
| C/C(=N\NC(=S)N1CCC1)c1cnccn1 | Active | – | – | – | – | – | – | 2 | – | Ratio EC50 [9]: 4.5; Kd ([10]; read-out: Kd): 99.4 nM |
| C/C(=N\NC(=S)NC1CCN(c2ccccn2)CC1)c1ccccn1 | inactive | – | – | – | – | – | – | – | – | Kd [10]: Not Active |
| C/C(=N\Nc1ccc2ccccc2n1)c1ccccn1 | Active | – | – | – | 141 nM | – | – | – | – | – |
| C/C(=N\Nc1nc2ccccc2o1)c1cc(OCCN(C)C)ccn1 | Active | 51% | 47 nM | 21% | 53 nM | 32% | -25% | 1.4 | 0% | Ratio EC50 [9]: 5.6; inhibition in vivo at 5.73 mg/kg (TOV112D [5]): 56% |
| C/C(=N\Nc1nccn1C)c1ccccn1 | Active | 7% | 408 nM | 23% | 445 nM | 11% | 4% | 0.9 | -2% | Ratio EC50 [9]: 47.1; inhibition in vivo at 5.73 mg/kg (TOV112D [5]): 57% |
| C/C(=N\Nc1nc2ccccc2s1)c1ncccn1 | inactive | -2% | 79 nM | 2% | – | 3% | 84% | 1.2 | 4% | – |
| CS/C(=N\N=C(/C)c1ccccn1)N1CCC1 | inactive | – | – | – | – | – | – | – | – | Kd [10]: Not Active |
| C/C(=N\NC(=S)N1CCC1)c1cccc(C)n1 | Active | – | – | – | 132 nM | – | – | – | – | Kd ([10]; read-out: Kd): 48.3 nM |
| C/C(=N\NC(=S)N(C)C)c1ccccn1 | Active | – | – | – | 1 nM | – | – | 1.3 | – | Ratio EC50 [9]: 0.2; Papp at […], 5 µM [11]: 7.3 ×10⁻⁶ cm/s; Kd ([10]; read-out: Kd): 25.6 nM |
